Measured values as given in ChEMBL document CHEMBL3632558, “Synthesis, antimycobacterial and antibacterial activity of l-[(1R,2S)-2-fluorocyclopropyl]naphthyridone derivatives containing an oxime-functionalized pyrrolidine moiety” (2015).
In brackets after ≈: the same amount, converted by molar mass.

Tests used:
Type in all cases: functional
Enterococcus faecalis [1] = assay: Antibacterial activity against Enterococcus faecalis 14-2 after 18 to 24 hrs
Method in brief: (§1)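 MIC by standard NCCLS reference procedure (M100-S11); lowest concentration of compound inhibiting visible bacterial growth after incubation at 35 °C for 18–24 h, read as complete inhibition of growth. Ciprofloxacin, levofloxacin and moxifloxacin run alongside as reference agents.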

Enterococcus faecium [2] = assay: Antibacterial activity against Enterococcus faecium 14-1 after 18 to 24 hrs; method in brief: as §1
Enterococcus faecium [3] = assay: Antibacterial activity against Enterococcus faecium 14-2 after 18 to 24 hrs; method in brief: as §1
Enterococcus faecium [4] = assay: Antibacterial activity against Enterococcus faecium 14-5 after 18 to 24 hrs; method in brief: as §1
Enterococcus faecium [5] = assay: Antibacterial activity against Enterococcus faecium 14-6 after 18 to 24 hrs; method in brief: as §1
[6] = system: Mycobacterium tuberculosis; assay: Antimycobacterial activity against Mycobacterium tuberculosis H37Rv ATCC 27294 by alamar blue assay
Method in brief: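 Microplate Alamar Blue Assay; MIC is the lowest concentration giving ≥90% reduction in fluorescence relative to the mean of replicate bacterium-only controls. MDR strain 6133 is resistant to isoniazid and rifampicin.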

Escherichia coli [7] = assay: Antibacterial activity against Escherichia coli ATCC 25922 after 18 to 24 hrs; method in brief: as §1
Escherichia coli [8] = assay: Antibacterial activity against ESBL-positive Escherichia coli 14-1 after 18 to 24 hrs; method in brief: as §1
Escherichia coli [9] = assay: Antibacterial activity against ESBL-positive Escherichia coli 14-2 after 18 to 24 hrs; method in brief: as §1
Escherichia coli [10] = assay: Antibacterial activity against Escherichia coli 14-1 after 18 to 24 hrs; method in brief: as §1
Escherichia coli [11] = assay: Antibacterial activity against Escherichia coli 14-2 after 18 to 24 hrs; method in brief: as §1
Klebsiella pneumoniae [12] = assay: Antibacterial activity against ESBL-positive Klebsiella pneumoniae 14-17 after 18 to 24 hrs; method in brief: as §1
Klebsiella pneumoniae [13] = assay: Antibacterial activity against ESBL-positive Klebsiella pneumoniae 14-18 after 18 to 24 hrs; method in brief: as §1
Klebsiella pneumoniae [14] = assay: Antibacterial activity against ESBL-positive Klebsiella pneumoniae 14-19 after 18 to 24 hrs; method in brief: as §1
Klebsiella pneumoniae [15] = assay: Antibacterial activity against Klebsiella pneumoniae 14-1 after 18 to 24 hrs; method in brief: as §1
Klebsiella pneumoniae [16] = assay: Antibacterial activity against Klebsiella pneumoniae 14-2 after 18 to 24 hrs; method in brief: as §1
Klebsiella pneumoniae [17] = assay: Antibacterial activity against Klebsiella pneumoniae 14-3 after 18 to 24 hrs; method in brief: as §1
Klebsiella pneumoniae [18] = assay: Antibacterial activity against Klebsiella pneumoniae 14-4 after 18 to 24 hrs; method in brief: as §1
Pseudomonas aeruginosa [19] = assay: Antibacterial activity against Pseudomonas aeruginosa ATCC 27853 after 18 to 24 hrs; method in brief: as §1
Pseudomonas aeruginosa [20] = assay: Antibacterial activity against Pseudomonas aeruginosa 14-9 after 18 to 24 hrs; method in brief: as §1
Pseudomonas aeruginosa [21] = assay: Antibacterial activity against Pseudomonas aeruginosa 14-14 after 18 to 24 hrs; method in brief: as §1
Pseudomonas aeruginosa [22] = assay: Antibacterial activity against Pseudomonas aeruginosa 14-15 after 18 to 24 hrs; method in brief: as §1
Pseudomonas aeruginosa [23] = assay: Antibacterial activity against Pseudomonas aeruginosa 14-16 after 18 to 24 hrs; method in brief: as §1
Pseudomonas aeruginosa [24] = assay: Antibacterial activity against Pseudomonas aeruginosa 14-19 after 18 to 24 hrs; method in brief: as §1
Staphylococcus aureus [25] = assay: Antibacterial activity against Staphylococcus aureus CMCC 26003 after 18 to 24 hrs; method in brief: as §1
Staphylococcus aureus [26] = assay: Antibacterial activity against methicillin-sensitive Staphylococcus aureus 14-1 after 18 to 24 hrs; method in brief: as §1
Staphylococcus aureus [27] = assay: Antibacterial activity against methicillin-sensitive Staphylococcus aureus 14-2 after 18 to 24 hrs; method in brief: as §1
Staphylococcus aureus [28] = assay: Antibacterial activity against methicillin-sensitive Staphylococcus aureus 14-3 after 18 to 24 hrs; method in brief: as §1
Staphylococcus aureus [29] = assay: Antibacterial activity against methicillin-sensitive Staphylococcus aureus 14-4 after 18 to 24 hrs; method in brief: as §1
Staphylococcus aureus [30] = assay: Antibacterial activity against methicillin-resistant Staphylococcus aureus 14-4 after 18 to 24 hrs
Staphylococcus aureus [31] = assay: Antibacterial activity against methicillin-resistant Staphylococcus aureus 14-5 after 18 to 24 hrs
[32] = system: Staphylococcus epidermidis; assay: Antibacterial activity against methicillin-sensitive Staphylococcus epidermidis 14-2 after 18 to 24 hrs; method in brief: as §1
[33] = system: Staphylococcus epidermidis; assay: Antibacterial activity against methicillin-resistant Staphylococcus epidermidis 14-21 after 18 to 24 hrs
[34] = system: Staphylococcus epidermidis; assay: Antibacterial activity against methicillin-resistant Staphylococcus epidermidis 14-22 after 18 to 24 hrs
[35] = system: Staphylococcus epidermidis; assay: Antibacterial activity against methicillin-resistant Staphylococcus epidermidis 14-37 after 18 to 24 hrs
[36] = system: Staphylococcus epidermidis; assay: Antibacterial activity against methicillin-resistant Staphylococcus epidermidis 14-39 after 18 to 24 hrs
Streptococcus pneumoniae = assay: Antibacterial activity against Streptococcus pneumoniae ATCC 19615 after 18 to 24 hrs; method in brief: as §1
Enterococcus faecalis [37] = assay: Antibacterial activity against Enterococcus faecalis 14-1 after 18 to 24 hrs; method in brief: as §1

Structure (SMILES) | MIC (Enterococcus faecalis [1]) [µg/mL] | MIC (Enterococcus faecium [2]) [µg/mL] | MIC (Enterococcus faecium [3]) [µg/mL] | MIC (Enterococcus faecium [4]) [µg/mL] | MIC (Enterococcus faecium [5]) [µg/mL] | MIC90 [6] [µg/mL] | MIC (Escherichia coli [7]) [µg/mL] | MIC (Escherichia coli [8]) [µg/mL] | MIC (Escherichia coli [9]) [µg/mL] | MIC (Escherichia coli [10]) [µg/mL] | MIC (Escherichia coli [11]) [µg/mL] | MIC (Klebsiella pneumoniae [12]) [µg/mL] | MIC (Klebsiella pneumoniae [13]) [µg/mL] | MIC (Klebsiella pneumoniae [14]) [µg/mL] | MIC (Klebsiella pneumoniae [15]) [µg/mL] | MIC (Klebsiella pneumoniae [16]) [µg/mL] | MIC (Klebsiella pneumoniae [17]) [µg/mL] | MIC (Klebsiella pneumoniae [18]) [µg/mL] | MIC (Pseudomonas aeruginosa [19]) [µg/mL] | MIC (Pseudomonas aeruginosa [20]) [µg/mL] | other results
CCO/N=C1\CN(c2nc3c(cc2F)c(=O)c(C(=O)O)cn3[C@@H]2C[C@@H]2F)CC1(C)CN (some centres undefined) | 0.03 (≈ 0.0689 µM) | 2 (≈ 4.59 µM) | 2 (≈ 4.59 µM) | 4 (≈ 9.19 µM) | 8 (≈ 18.4 µM) | 0.333 (≈ 0.765 µM) | < 0.008 | 4 (≈ 9.19 µM) | 128 (≈ 294 µM) | 32 (≈ 73.5 µM) | 32 (≈ 73.5 µM) | 4 (≈ 9.19 µM) | 4 (≈ 9.19 µM) | 128 (≈ 294 µM) | 128 (≈ 294 µM) | 128 (≈ 294 µM) | 128 (≈ 294 µM) | 128 (≈ 294 µM) | 2 (≈ 4.59 µM) | 4 (≈ 9.19 µM) | MIC (Pseudomonas aeruginosa [21]): 8 µg/mL (≈ 18.4 µM); MIC (Pseudomonas aeruginosa [22]): 8 µg/mL (≈ 18.4 µM); MIC (Pseudomonas aeruginosa [23]): 8 µg/mL (≈ 18.4 µM); MIC (Pseudomonas aeruginosa [24]): 8 µg/mL (≈ 18.4 µM); MIC (Staphylococcus aureus [25]): < 0.008 µg/mL; MIC (Staphylococcus aureus [26]): 2 µg/mL (≈ 4.59 µM); MIC (Staphylococcus aureus [27]): < 0.008 µg/mL; MIC (Staphylococcus aureus [28]): < 0.008 µg/mL; MIC (Staphylococcus aureus [29]): < 0.008 µg/mL; MIC (Staphylococcus aureus [30]): 4 µg/mL (≈ 9.19 µM); MIC (Staphylococcus aureus [31]): 4 µg/mL (≈ 9.19 µM); MIC [32]: 8 µg/mL (≈ 18.4 µM); MIC [33]: 2 µg/mL (≈ 4.59 µM); MIC [34]: 2 µg/mL (≈ 4.59 µM); MIC [35]: 8 µg/mL (≈ 18.4 µM); MIC [36]: 8 µg/mL (≈ 18.4 µM); MIC (Streptococcus pneumoniae): < 0.008 µg/mL; MIC (Enterococcus faecalis [37]): 8 µg/mL (≈ 18.4 µM)
CC1(CN)CN(c2nc3c(cc2F)c(=O)c(C(=O)O)cn3[C@@H]2C[C@@H]2F)C/C1=N\OCc1ccccc1 (some centres undefined) | 0.25 (≈ 0.503 µM) | 4 (≈ 8.04 µM) | 4 (≈ 8.04 µM) | 8 (≈ 16.1 µM) | 8 (≈ 16.1 µM) | 0.514 (≈ 1.03 µM) | 0.125 (≈ 0.251 µM) | 8 (≈ 16.1 µM) | > 128 | > 128 | > 128 | 16 (≈ 32.2 µM) | 32 (≈ 64.3 µM) | 64 (≈ 129 µM) | 128 (≈ 257 µM) | > 128 | 128 (≈ 257 µM) | > 128 | 8 (≈ 16.1 µM) | 16 (≈ 32.2 µM) | MIC (Pseudomonas aeruginosa [21]): 32 µg/mL (≈ 64.3 µM); MIC (Pseudomonas aeruginosa [22]): 32 µg/mL (≈ 64.3 µM); MIC (Pseudomonas aeruginosa [23]): 32 µg/mL (≈ 64.3 µM); MIC (Pseudomonas aeruginosa [24]): 8 µg/mL (≈ 16.1 µM); MIC (Staphylococcus aureus [25]): < 0.008 µg/mL; MIC (Staphylococcus aureus [26]): 2 µg/mL (≈ 4.02 µM); MIC (Staphylococcus aureus [27]): < 0.008 µg/mL; MIC (Staphylococcus aureus [28]): < 0.008 µg/mL; MIC (Staphylococcus aureus [29]): < 0.008 µg/mL; MIC (Staphylococcus aureus [30]): 8 µg/mL (≈ 16.1 µM); MIC (Staphylococcus aureus [31]): 4 µg/mL (≈ 8.04 µM); MIC [32]: 16 µg/mL (≈ 32.2 µM); MIC [33]: 4 µg/mL (≈ 8.04 µM); MIC [34]: 4 µg/mL (≈ 8.04 µM); MIC [35]: 16 µg/mL (≈ 32.2 µM); MIC [36]: 16 µg/mL (≈ 32.2 µM); MIC (Streptococcus pneumoniae): < 0.008 µg/mL; MIC (Enterococcus faecalis [37]): 32 µg/mL (≈ 64.3 µM)
CO/N=C1\CN(c2nc3c(cc2F)c(=O)c(C(=O)O)cn3[C@@H]2C[C@@H]2F)CC1(C)N (some centres undefined) | 2 (≈ 4.91 µM) | > 128 | > 128 | > 128 | > 128 | 0.392 (≈ 0.962 µM) | 0.5 (≈ 1.23 µM) | 32 (≈ 78.6 µM) | > 128 | > 128 | > 128 | 16 (≈ 39.3 µM) | 32 (≈ 78.6 µM) | > 128 | > 128 | > 128 | > 128 | > 128 | 8 (≈ 19.6 µM) | 16 (≈ 39.3 µM) | MIC (Pseudomonas aeruginosa [21]): 32 µg/mL (≈ 78.6 µM); MIC (Pseudomonas aeruginosa [22]): 32 µg/mL (≈ 78.6 µM); MIC (Pseudomonas aeruginosa [23]): 32 µg/mL (≈ 78.6 µM); MIC (Pseudomonas aeruginosa [24]): 32 µg/mL (≈ 78.6 µM); MIC (Staphylococcus aureus [25]): 0.25 µg/mL (≈ 0.614 µM); MIC (Staphylococcus aureus [26]): 16 µg/mL (≈ 39.3 µM); MIC (Staphylococcus aureus [27]): 0.5 µg/mL (≈ 1.23 µM); MIC (Staphylococcus aureus [28]): 0.5 µg/mL (≈ 1.23 µM); MIC (Staphylococcus aureus [29]): 0.5 µg/mL (≈ 1.23 µM); MIC (Staphylococcus aureus [30]): 128 µg/mL (≈ 314 µM); MIC (Staphylococcus aureus [31]): 128 µg/mL (≈ 314 µM); MIC [32]: > 128 µg/mL; MIC [33]: 128 µg/mL (≈ 314 µM); MIC [34]: 32 µg/mL (≈ 78.6 µM); MIC [35]: 32 µg/mL (≈ 78.6 µM); MIC [36]: 64 µg/mL (≈ 157 µM); MIC (Streptococcus pneumoniae): 0.25 µg/mL (≈ 0.614 µM); MIC (Enterococcus faecalis [37]): 128 µg/mL (≈ 314 µM)
